aDG glyco act: alpha-DG glycosylation activation | 0.22% of 360,000 active | activation, % at 10 µM | Pro5-aDG cells, alpha-DG glycosylation AlphaScreen (IIH6); 0% Pro5, 100% B10-LARGE cell signal;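 active = activation of at least 8% versus controls, or a plate z-score of at least 8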;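 note: Pro5 are CHO cells carrying HIG-tagged alpha-DG that lacks glycosylation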
NR2E3 ag-1: activates human NR2E3 receptor | CHO-S Gal4-NCOR/VP16-NR2E3 two-hybrid, luciferase | inhibition of corepressor binding, % at 3.98 µM | Q9Y5X4 | AID 602229 | 0.35% of 360,000 active;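 active = inhibition above the mean of all tested compounds plus 3 SD, cut at about 70% in these data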;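 note: 0% = DMSO with NR2E3 transfected cells and 100% = cells lacking NR2E3 construct; higher means lower luciferase signal from less NR2E3 corepressor binding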
Target sequence (Q9Y5X4 whole entry, looked up, the tested form may be a part): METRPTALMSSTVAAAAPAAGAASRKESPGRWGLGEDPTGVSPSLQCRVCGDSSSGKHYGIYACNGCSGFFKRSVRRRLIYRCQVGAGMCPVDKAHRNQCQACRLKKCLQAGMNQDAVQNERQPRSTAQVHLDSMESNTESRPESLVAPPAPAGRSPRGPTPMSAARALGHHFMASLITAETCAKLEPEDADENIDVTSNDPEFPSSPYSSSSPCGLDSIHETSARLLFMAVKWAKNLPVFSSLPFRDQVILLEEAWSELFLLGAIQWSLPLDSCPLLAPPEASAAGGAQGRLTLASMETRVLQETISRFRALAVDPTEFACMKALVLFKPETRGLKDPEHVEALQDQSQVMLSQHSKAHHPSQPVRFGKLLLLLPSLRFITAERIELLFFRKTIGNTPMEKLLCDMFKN
Jurkat NFkB inh: inhibitors of the PMA/ionomycin-induced NF-kB reporter in Jurkat cells; 0.53% of 330,000 active; PMA/ionomycin-induced NF-kB luciferase reporter, luminescence; AID 435003; inhibition, % at 4 µM; in the data active = inhibition above about 50%
697 NFkB inh: lowers PMA/ionomycin-induced NF-kB signal in 697 B cells; 697 B-cell NF-kB luciferase reporter, 16 h; inhibition, % at 4 µM; 0.33% of 330,000 active; in the data active = inhibition above about 35%
MPTP inh: permeability transition pore inhibition; isolated mouse mitochondria, Ca2+ swelling absorbance, 30 min; 1.4% of 360,000 active; inhibition, % at 10 µM;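 active = inhibition of 50% or more, scaled per plate between neutral and stimulator controls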;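 note: 0% = DMSO wells given calcium and 100% = 1 mM EGTA wells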
NR2E3 ag-2: NR2E3 (human) agonism. 0.12% of 320,000 active. AID 2300. Q9Y5X4. GST-NR2E3/biotin-RetCOR TR-FRET, 1536-well. inhibition of corepressor binding, % at 4.78 µM;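 active = percent inhibition above the cutoff of mean plus 3 SD of all tested compounds, set per screening campaign, cut at about 20% in these data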;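 note: 0% = DMSO wells and 100% = biotin wells as full block of FRET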
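Material: NR2E3–RetCOR corepressor complex / Amount: 1.35 nM GST-NR2E3 / Medium: Tris pH 7.5 / Compound: single nominal compound dose of 4.8 µM / Incubation: 5 h at 4 °C / Technique: TR-FRET, Eu(K)-anti-GST donor, streptavidin-D2 acceptor, ex 340, em 617/671 nm / Read-out basis: percent loss of FRET ratio relative to control wells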
MPTP counter: Rhodamine 123 counter-screen of mitochondrial pore hits; shares compounds with MPTP inh; isolated mitochondria, membrane potential, Rhodamine 123 fluorescence; inhibition, % at 10 µM; 78% of 5,000 active; AID 624504; in the data active = inhibition above about 22%;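 note: 0% = DMSO vehicle and 100% = positive control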
MPTP abs DR: MPTP inhibition, dose response swelling confirmation. shares compounds with MPTP inh. isolated mitochondria swelling, absorbance. IC50, µM. 58% of 780 active. AID 651561; in the data active = IC50 below about 20 µM
MPTP cs DR: counter-screen for mitochondrial permeability transition pore inhibitors, dose response; shares compounds with MPTP inh; isolated mitochondria counterscreen, fluorescence read-out; IC50, µM; 49% of 780 active; AID 651564; in the data active = IC50 below about 80 µM
Starred values were filed as active, the others as inactive; i = inactive; · = not tested or not shown. Hits are enriched below; roughly 2.4% of the tested compounds scored in any of these assays.

SMILES	aDG glyco act	NR2E3 ag-1	Jurkat NFkB inh	697 NFkB inh	MPTP inh	NR2E3 ag-2	MPTP counter	others
ClCc1nc2ccccc2c2ccccc12	0	-20	-4	13	64*	-5	-6	MPTP abs DR=4.6*;MPTP cs DR=>80
O=C(Nc1ccccc1)Nc1ccc(Cl)nc1Cl	0	-54	-21	-40	73*	-2	88*
O=C(NCCN1C(=O)S/C(=C\c2ccc(Cl)cc2Cl)C1=O)C1=COCCO1	0	11	8	-54	-1	-2	·
COc1ccc(CCn2c(N3CCOCC3)nc3c2c(=O)[nH]c(=O)n3C)cc1	0	-2	3	-3	-2	1	·
COc1ccc(-c2cn[nH]c2-c2ccc(O)cc2O)cc1OC	0	-12	-3	11	0	1	·
CC(C)c1ccc(C2C3=C(CC(C)(C)CC3=O)NC3=C2C(=O)c2ccccc23)cc1 (stereo unspecified)	1	11	6	1	84*	1	61*
COc1ccc2nc(-c3ccccc3)cc(C(=O)OCC(=O)N3CC(C)OC(C)C3)c2c1 (stereo unspecified)	0	0	1	-6	-1	1	·
Fc1cccc(NC(=S)NNc2c3ccccc3nc3ccccc23)c1	0	-17	·	·	92*	·	46*
CCOC(=O)c1ccc(NC(=S)NCCc2ccccc2)cc1	0	25	-15	-25	2	1	·
O=C(O)c1ccc(N/N=C/c2cn(Cc3ccccc3F)c3ccccc23)cc1	0	-50	-22	-110	8	0	·
O=C(Nc1ccc(N2CCCC2)c(Cl)c1)c1ccc([N+](=O)[O-])cc1	0	-33	-25	-32	76*	-5	76*
COC(=O)c1ccccc1NC(=O)c1cc2ccccc2o1	0	-36	-2	-59	0	-1	·
O=C(OCN1C(=O)c2ccccc2C1=O)c1cccnc1SC(F)F	0	-32	8	5	1	2	·
CCc1ccc(/C=C/C(=O)c2ccc(N3CCOCC3)cc2)cc1	1	-28	2	-2	68*	0	14	MPTP abs DR=i;MPTP cs DR=19*
CSC1=C(C#N)C(c2ccc3c(c2)OCO3)C2=C(CCCC2=O)N1 (stereo unspecified)	0	-30	3	-8	0	-1	·
CCOC(=O)c1ccc(NC(=S)NCCc2ccccc2F)cc1	1	-7	10	-12	78*	-5	89*
COc1ccc(-c2[nH]c(-c3cc(OC)c4c(c3)OCO4)nc2-c2ccccc2)cc1	2	-13	5	3	95*	3	69*
Cc1c(/C=C(\C#N)c2nn(-c3ccccc3)c(N)c2C#N)c2ccccc2n1Cc1ccc(F)cc1	0	-9	1	0	0	3	·
Cn1cc(SCC(=O)NCCc2ccccc2)c2ccccc21	0	-44	-6	1	1	5	·
COc1ccccc1C1c2ccc3ccccc3c2Oc2ncn(CCCO)c(=N)c21 (stereo unspecified)	0	2	18	-31	1	2	·
CCCN(CCC)CCNS(=O)(=O)c1ccc2c(c1)CCN2C(=O)C1CCC1	0	1	-5	-39	-1	1	·
COc1cc(CNCc2c[nH]c3ccccc23)cc(OC)c1	0	-24	19	1	60*	-3	1	MPTP abs DR=6.3*;MPTP cs DR=53*
Nc1nc(SCC(=O)Nc2ccc(C(F)(F)F)cc2)[nH]c(=O)c1NC(=O)c1ccc(F)c(F)c1	0	-14	0	3	2	1	·
O=[N+]([O-])c1cccc(NC(=S)Nc2nc(-c3ccccc3Cl)cs2)c1	4	15	-23	-46	87*	5	76*
N#Cc1c(NC(=O)Cn2c(=O)oc3ccccc32)oc(-c2ccccc2)c1-c1ccccc1	1	12	7	8	95*	3	44*
SMILES	aDG glyco act	NR2E3 ag-1	Jurkat NFkB inh	697 NFkB inh	MPTP inh	NR2E3 ag-2	MPTP counter	others
C=CCN(C(=O)c1cccc(S(=O)(=O)N2CCN(C)CC2)c1)c1nc(-c2ccccc2)cs1	0	6	-14	-17	73*	4	6	MPTP abs DR=i;MPTP cs DR=76*
Fc1ccc(CCNC(=S)Nc2ccc(F)cc2)cc1	0	-79	-37	-60	50*	-4	93*
COC(=O)c1ccc(NC(=O)Nc2ccc(F)c(Cl)c2)cc1	0	-35	-27	1	91*	-3	83*
O=[N+]([O-])c1cc(NS(=O)(=O)c2ccc(Cl)nc2)ccc1Cl	0	33	-6	-14	85*	-1	97*
N#CC(C#N)=NNc1ccc([N+](=O)[O-])cc1	0	15	14	12	90*	-2	78*
COCCn1c(SCc2csc(-c3ccccc3)n2)nc2ccccc21	0	19	-4	-13	70*	4	41*
CC1=C(C(=O)Nc2ccc([N+](=O)[O-])cc2)C(c2cccc(C(F)(F)F)c2)NC(=S)N1c1ccccc1 (stereo unspecified)	2	-26	0	-12	75*	0	89*
COc1cc(Cn2c3ccc(NC(=S)NCc4ccc(C)cc4)cc3c(=O)n2C)ccc1F	0	46	·	·	4	·	·
N#Cc1cccnc1N1CCN(C(=O)c2[nH]c(C(F)(F)F)nc2-c2ccccc2)CC1	0	9	·	·	0	·	·
COc1cc(-c2cc(-c3ccc(O)cc3)nc(N)c2C#N)ccc1O	0	36	-5	28	0	0	·
Cc1cccc(N(C)S(=O)(=O)c2ccc(-c3cc(C)no3)s2)c1	0	31	43	7	-1	-2	·
CC(NS(=O)(=O)c1ccc(OCC(=O)NCc2ccncc2)cc1)c1ccccc1 (stereo unspecified)	0	-11	17	-15	1	1	·
O=C(c1ccc(O)cc1)c1ccc(C(=O)c2ccc(O)cc2)cc1	0	32	-4	1	69*	-3	34*
COc1ccc(-c2noc(CCCC(=O)N3CCOCC3)n2)cc1	0	0	-6	3	-1	2	·
O=C(CSc1nn(-c2ccccc2)c(=S)s1)Nn1cnnc1	0	-12	0	-26	1	-4	·
CCOC(=O)c1ccc(NC(=O)Oc2cc(C)c(Cl)cc2C(C)C)cc1	0	-13	-27	12	64*	1	69*
COC(=O)c1scc(S(=O)(=O)C(C)C)c1N/N=C(\C#N)C(=O)c1ccc(Cl)cc1	0	9	2	9	73*	1	78*
Cc1cccc(OCC(=O)N/N=C2/SCC(=O)N2Cc2ccco2)c1	0	-6	-9	14	1	-1	·
O=C(NC(=S)NCc1ccc(Cl)cc1Cl)c1ccco1	0	-9	10	0	-1	·	·
COC(=O)C1=C(C)NC(C)=C(C(=O)OC)C1c1ccc(-c2cccc(Cl)c2Cl)o1	0	-20	2	-5	82*	3	2	MPTP abs DR=>100;MPTP cs DR=>80

Screening results from PubChem.
